{"source": "the M2OR odorant receptor database", "tested_on": "T1, O5AN1", "T1 sequence (whole entry)": "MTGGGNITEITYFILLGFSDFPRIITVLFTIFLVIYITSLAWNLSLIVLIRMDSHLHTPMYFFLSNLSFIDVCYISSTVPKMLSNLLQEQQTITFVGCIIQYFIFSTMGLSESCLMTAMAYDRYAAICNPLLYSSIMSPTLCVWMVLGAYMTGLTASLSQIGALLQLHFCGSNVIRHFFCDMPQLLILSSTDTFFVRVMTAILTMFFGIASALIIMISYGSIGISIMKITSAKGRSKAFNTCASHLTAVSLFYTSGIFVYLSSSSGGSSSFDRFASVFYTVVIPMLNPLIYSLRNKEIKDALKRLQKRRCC", "conditions": "stereoisomer not certain", "outline": "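Values were gathered from published papers (main text and supplementary material), with extra details requested from the original authors when needed, and checked for typos and inconsistencies. Each receptor–molecule pair is called responsive (active) if the original authors judged the measured signal statistically different from baseline, and non-responsive (inactive) otherwise. Assay methods varied by source, often transient mammalian cell-line luciferase assays. Recorded details include cell line, G-protein, co-transfected protein and tags.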"}
{"smiles": "OC1CCCCCCCCCCCCCC1", "values": [{"measurement": "odorant receptor agonist call", "value": "active"}]}
